Experimental findings from ChEMBL document CHEMBL4665863 (Bioorg Med Chem, 2020) are described below.

Values after ≈ are worked out from the molar mass of the structure shown. Active and inactive are the calls of the source. No cut-off for these calls is given here.

Test [1] deals with Staphylococcus aureus. Briefly: In-vivo antibacterial activity against Staphylococcus aureus infected in KM mouse model assessed as reduction in bacterial load in blood at 10 mg/kg, iv administered thrice daily and measured after 48 hrs. Format: functional, organism-based. The method in brief:
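Groups of four KM mice (average 20 g) were infected i.v. with 8.5 × 10⁸ CFU of a clinical S. aureus isolate resistant to CIP and ERY, in 0.15 mL saline. Treatment was 10 mg/kg i.v. three times daily. Vehicle was 2% DMAC, 30% PEG400/PG (1:1) and 5% HPβCD in water; vehicle and LIN arms were included. At 48 h, retro-orbital blood (0.1 mL) was plated on TSA for CFU counts.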

Test [2] deals with Bacillus subtilis. Briefly: Inhibition of ftsZ in Bacillus subtilis assessed as increase in enzyme polymerization kinetics at 10 ug/ml measured for 30 mins by microtiter plate-based light scattering assay. To be noted: dose 10.0 µg/ml.
Test [3] has as its system Staphylococcus aureus. The test is described as follows: Bactericidal activity against Staphylococcus aureus clinical isolate assessed as reduction in number of colony forming units incubated for 24 hrs followed by re-plating and reincubation on tryptic soy agar plate for 24 hrs. Format: functional.
The subject of test [4] is Staphylococcus aureus. The test is described as follows: Bactericidal activity against penicillin-resistant Staphylococcus aureus assessed as reduction in number of colony forming units incubated for 24 hrs followed by re-plating and reincubation on tryptic soy agar plate for 24 hrs. Format: functional.
Test [5] concerns Staphylococcus aureus. Briefly: Bactericidal activity against methicillin-resistant Staphylococcus aureus ATCC43300 assessed as reduction in number of colony forming units incubated for 24 hrs followed by re-plating and reincubation on tryptic soy agar plate for 24 hrs. Format: functional.
In test [6] the test system is Staphylococcus aureus. Briefly: Bactericidal activity against Staphylococcus aureus ATCC25923 assessed as reduction in number of colony forming units incubated for 24 hrs followed by re-plating and reincubation on tryptic soy agar plate for 24 hrs. Format: functional.
In test [7] the test system is Pseudomonas aeruginosa. Briefly: Antibacterial activity against Pseudomonas aeruginosa ATCC27853 incubated for 24 hrs by CLSI-based broth microdilution method. Format: functional. For orientation: Dilution methods test growth across graded concentrations, often in twofold steps.
In test [8] the test system is Escherichia coli. The test is described as follows: Antibacterial activity against Escherichia coli ATCC25922 incubated for 24 hrs by CLSI-based broth microdilution method. Format: functional. To be noted: ATCC 25922.
Test [9] has as its system Staphylococcus aureus. The test is described as follows: Antibacterial activity against Staphylococcus aureus clinical isolate incubated for 24 hrs by CLSI-based broth microdilution method. Format: functional.
Test [10] concerns Staphylococcus aureus. The test is described as follows: Antibacterial activity against penicillin-resistant Staphylococcus aureus incubated for 24 hrs by CLSI-based broth microdilution method. Format: functional.
In test [11] the test system is Bacillus pumilus. Briefly: Antibacterial activity against Bacillus pumilus CMCC63202 incubated for 24 hrs by CLSI-based broth microdilution method. Format: functional.
The subject of test [12] is Bacillus subtilis. Briefly: Antibacterial activity against Bacillus subtilis ATCC9372 incubated for 24 hrs by CLSI-based broth microdilution method. Format: functional.
For test [13], the system named is Staphylococcus aureus. The test is described as follows: Bacteriostatic activity against Staphylococcus aureus clinical isolate assessed as ratio of MBC to MIC. Format: functional.
Test [14] relates to Staphylococcus aureus. Briefly: Bacteriostatic activity against penicillin-resistant Staphylococcus aureus assessed as ratio of MBC to MIC. Format: functional.
The test system of test [15] is Staphylococcus aureus. Briefly: Bacteriostatic activity against methicillin-resistant Staphylococcus aureus ATCC43300 assessed as ratio of MBC to MIC. Format: functional.
Test [16] concerns Staphylococcus aureus. The test is described as follows: Bacteriostatic activity against Staphylococcus aureus ATCC25923 assessed as ratio of MBC to MIC. Format: functional.
In test [17] the test system is Staphylococcus aureus. The test is described as follows: Antibacterial activity against Staphylococcus aureus ATCC25923 incubated for 24 hrs by CLSI-based broth microdilution method. Format: functional.
The test system of test [18] is Staphylococcus aureus. The test is described as follows: Antibacterial activity against methicillin-resistant Staphylococcus aureus ATCC43300 incubated for 24 hrs by CLSI-based broth microdilution method. Format: functional.

What is called MBC is the lowest tested concentration that kills the bacteria rather than only halting them. For orientation: MIC means the least concentration at which growth counts as inhibited. Low readings indicate greater potency, high ones weaker potency. In the case of `CC(=O)NC[C@H]1CN(c2ccc(N3CCOCC3)c(F)c2)C(=O)O1` [LINEZOLID], the outcome in [1] was Active. Besides, the inhibition result in [2] is “inactive”. For the same compound, the MBC in test [3] was 64 µg/mL (≈ 190 µM); in [4] it was over 64 µg/mL; in [5], over 64 µg/mL; in [6], over 64 µg/mL. Also, the MIC was over 64 µg/mL in [7]; over 64 µg/mL in [8]; 1 µg/mL (≈ 2.96 µM) in test [9]; 1 µg/mL (≈ 2.96 µM) in test [10]; 1 µg/mL (≈ 2.96 µM) in test [11]; 0.5 µg/mL (≈ 1.48 µM) in [12].

Consider `CC[C@H]1OC(=O)[C@H](C)[C@@H](O[C@H]2C[C@@](C)(OC)[C@@H](O)[C@H](C)O2)[C@H](C)[C@@H](O[C@@H]2O[C@H](C)C[C@H](N(C)C)[C@H]2O)[C@](C)(OC)C[C@@H](C)C(=O)[C@H](C)[C@@H](O)[C@]1(C)O` [CLARITHROMYCIN], for which the Ratio entry in test [13], in [14] and in test [15] was “inactive” each time. Besides, the Ratio in test [16] was determined as 32. Moreover, the MBC result in test [3], in [4] and in test [5] was “inactive” in each case. Further, the MBC in test [6] turned out to be 4 µg/mL (≈ 5.35 µM). Further, the MIC in test [9] was over 64 µg/mL; in [17], 0.125 µg/mL (≈ 0.167 µM); in [18] it was over 64 µg/mL.
